Experimental data taken from ChEMBL document CHEMBL3046179, “Study on the anthraquinones separated from the cultivation of Trichoderma harzianum strain Th-R16 and their biological activity” (J Agric Food Chem, 2009).
Where a name gives a salt, the structure may show the parent alone.

What was measured:
Bacillus cereus [1] = assay: Antibacterial activity against Bacillus cereus at 50 ug/mL after 24 hr by agar disk diffusion method; type: functional; settings: read-out: DIZ
Staphylococcus aureus [2] = assay: Antibacterial activity against Staphylococcus aureus at 50 ug/mL after 24 hr by agar disk diffusion method; type: functional; settings: read-out: DIZ
Escherichia coli [3] = assay: Antibacterial activity against Escherichia coli at 50 ug/mL after 24 hr by agar disk diffusion method; type: functional; settings: read-out: DIZ
Pseudomonas aeruginosa [4] = assay: Antibacterial activity against Pseudomonas aeruginosa at 50 ug/mL after 24 hr by agar disk diffusion method; type: functional; settings: read-out: DIZ
Botrytis cinerea [5] = assay: Antifungal activity against Botryotinia fuckeliana assessed as growth inhibition at 500 ug/mL after 4 days; type: functional; settings: 96 h, read-out: GI
Outline: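 Mycelial plug of B. cinerea was placed at the centre of PDA dishes containing test sample at 25 to 500 μg/mL. Colony diameter (mm) was read after 4 days, in triplicate.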

Staphylococcus aureus [6] = assay: Antibacterial activity against Staphylococcus aureus using 50 uL of compound solution from 500 ug/mL stock solution after 24 hr by agar disk diffusion method; type: functional
Outline: (§1)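 Agar disk diffusion. Plates were spread with 1 mL culture containing 1 × 10^7 CFU: S. aureus and E. coli on tryptic soy agar, B. cereus and P. aeruginosa on nutrient agar. Each 8 mm filter-paper disc was blotted with 50 μL of a 500 μg/mL sample. Kanamycin sulfate 50 μg/mL discs were the positive control. Plates ran 24 h at 37 °C, and inhibition-zone diameter was measured in triplicate.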

Pseudomonas aeruginosa [7] = assay: Antibacterial activity against Pseudomonas aeruginosa using 50 uL of compound solution from 500 ug/mL stock solution after 24 hr by agar disk diffusion method; type: functional; outline: as §1
Escherichia coli [8] = assay: Antibacterial activity against Escherichia coli using 50 uL of compound solution from 500 ug/mL stock solution after 24 hr by agar disk diffusion method; type: functional; outline: as §1
Staphylococcus aureus [9] = assay: Antibacterial activity against Staphylococcus aureus after 24 hr by agar disk diffusion method; type: functional, organism-based; outline: as §1
Bacillus cereus [10] = assay: Antibacterial activity against Bacillus cereus using 50 uL of compound solution from 500 ug/mL stock solution after 24 hr by agar disk diffusion method; type: functional; outline: as §1
Rhizoctonia solani [11] = assay: Antifungal activity against Rhizoctonia solani assessed as growth inhibition at 500 ug/mL after 2 days; type: functional; settings: 48 h, read-out: GI
Outline: (§2)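 Rhizoctonia solani plugs were set centrally on PDA dishes holding test sample at 25 to 500 μg/mL. Mycelial diameter (mm) was measured after 2 days, in triplicate.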

Botrytis cinerea [12] = assay: Antifungal activity against Botryotinia fuckeliana as inhibition of mycelium growth after 4 days; type: functional, organism-based
Outline: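 Mycelial plugs of the pathogen placed at the centre of PDA Petri dishes holding 10 mL of test sample at 25 to 500 μg/mL. Mycelial diameter (mm) measured after 4 days for B. cinerea. Run in triplicate.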

Rhizoctonia solani [13] = assay: Antifungal activity against Rhizoctonia solani assessed as inhibition of mycelium growth after 2 days; type: functional, organism-based; outline: as §2

## NC[C@H]1O[C@H](O[C@H]2[C@H](O)[C@@H](O[C@H]3O[C@H](CO)[C@@H](O)[C@H](N)[C@H]3O)[C@H](N)C[C@@H]2N)[C@H](O)[C@@H](O)[C@@H]1O [KANAMYCIN SULFATE]
Bacillus cereus [1]
  zone of inhibition at 50 µg/mL: 15 mm
Staphylococcus aureus [2]
  zone of inhibition at 50 µg/mL: 13 mm
Escherichia coli [3]
  zone of inhibition at 50 µg/mL: 12 mm
Pseudomonas aeruginosa [4]
  zone of inhibition at 50 µg/mL: 13 mm

## O=C1c2ccccc2C(=O)c2c(O)cc(CO)cc21 [OMEGA-HYDROXYPACHYBASIN]
Botrytis cinerea [5]
  inhibition of growth at 500 µg/mL: 47.3%
Staphylococcus aureus [6]
  diameter of the inhibition zone (DIZ): 20 mm
Pseudomonas aeruginosa [7]
  diameter of the inhibition zone (DIZ): <10 mm
Escherichia coli [8]
  diameter of the inhibition zone (DIZ): <10 mm
Staphylococcus aureus [9]
  IC50: 123 µM
Bacillus cereus [10]
  diameter of the inhibition zone (DIZ): 11 mm
Rhizoctonia solani [11]
  inhibition of growth at 500 µg/mL: 41.5%

## Cc1cc(O)c2c(c1)C(=O)c1cccc(O)c1C2=O [CHRYSOPHANOL]
Botrytis cinerea [5]
  inhibition of growth at 500 µg/mL: 22.5%
Staphylococcus aureus [6]
  diameter of the inhibition zone (DIZ): <10 mm
Pseudomonas aeruginosa [7]
  diameter of the inhibition zone (DIZ): <10 mm
Escherichia coli [8]
  diameter of the inhibition zone (DIZ): <10 mm
Bacillus cereus [10]
  diameter of the inhibition zone (DIZ): <10 mm
Rhizoctonia solani [11]
  inhibition of growth at 500 µg/mL: 21.2%

## Cc1cc(O)c2c(c1)C(=O)c1cc(O)cc(O)c1C2=O [EMODIN]
Botrytis cinerea [5]
  inhibition of growth at 500 µg/mL: 51.7%
Staphylococcus aureus [6]
  diameter of the inhibition zone (DIZ): 11 mm
Pseudomonas aeruginosa [7]
  diameter of the inhibition zone (DIZ): <10 mm
Escherichia coli [8]
  diameter of the inhibition zone (DIZ): <10 mm
Staphylococcus aureus [9]
  IC50: 46.3 µM
Botrytis cinerea [12]
  growth inhibition (GI): Dose-dependent effect
Bacillus cereus [10]
  diameter of the inhibition zone (DIZ): 10 mm
Rhizoctonia solani [11]
  inhibition of growth at 500 µg/mL: 39%

## Cc1cc(O)c2c(c1)C(=O)c1ccccc1C2=O [PACHYBASIN]
Botrytis cinerea [5]
  inhibition of growth at 500 µg/mL: 6%
Staphylococcus aureus [6]
  diameter of the inhibition zone (DIZ): 10.33 mm
Pseudomonas aeruginosa [7]
  diameter of the inhibition zone (DIZ): <10 mm
Escherichia coli [8]
  diameter of the inhibition zone (DIZ): <10 mm
Bacillus cereus [10]
  diameter of the inhibition zone (DIZ): <10 mm
Rhizoctonia solani [11]
  inhibition of growth at 500 µg/mL: 13.9%

## O=C1c2ccc(O)cc2C(=O)c2c(O)cc(CO)cc21
Botrytis cinerea [5]
  inhibition of growth at 500 µg/mL: 92.8%
Staphylococcus aureus [6]
  diameter of the inhibition zone (DIZ): 14.33 mm
Pseudomonas aeruginosa [7]
  diameter of the inhibition zone (DIZ): <10 mm
Escherichia coli [8]
  diameter of the inhibition zone (DIZ): <10 mm
Staphylococcus aureus [9]
  IC50: 221 µM
Botrytis cinerea [12]
  growth inhibition (GI): Dose-dependent effect
Bacillus cereus [10]
  diameter of the inhibition zone (DIZ): <10 mm
Rhizoctonia solani [11]
  inhibition of growth at 500 µg/mL: 67.3%

## O=C1c2cc(CO)cc(O)c2C(=O)c2cccc(O)c21
Botrytis cinerea [5]
  inhibition of growth at 500 µg/mL: 53.7%
Staphylococcus aureus [6]
  diameter of the inhibition zone (DIZ): 17.67 mm
Pseudomonas aeruginosa [7]
  diameter of the inhibition zone (DIZ): <10 mm
Rhizoctonia solani [13]
  growth inhibition (GI): Dose-dependent effect
Escherichia coli [8]
  diameter of the inhibition zone (DIZ): <10 mm
Staphylococcus aureus [9]
  IC50: 117 µM
Bacillus cereus [10]
  diameter of the inhibition zone (DIZ): 10.66 mm
Rhizoctonia solani [11]
  inhibition of growth at 500 µg/mL: 25.4%
